Assay results of several laboratories.
Lines come from different studies, so protocols differ.
Target: High affinity nerve growth factor receptor (NTRK1, Homo sapiens, UniProt P04629)

CN(C)c1ncc(F)c(-c2cnn3ncccc23)n1  remaining binding (binding; 1 µM): 97%
FC(F)(F)Oc1cccc(-c2cnc3ccc(-c4ccncc4)nn23)c1  remaining binding (cell-free assay; competition with immobilised ligand; 5 µM): 1.9%
c1cnn2ncc(-c3ccnc(N4CCC45COC5)n3)c2c1  remaining binding (binding; 1 µM): 53%
CC(C)(C)c1ccc(-c2nc(CBr)nn2-c2cccc(O)c2)cc1  remaining binding (cell-free assay; competition with immobilised ligand; 10 µM): 71%
CCS(=O)(=O)c1cc2cc(C[C@@](O)(CC(C)(C)c3ccc(F)cc3C(N)=O)C(F)(F)F)[nH]c2cn1  remaining binding (cell-free assay; competition with immobilised ligand; 1 µM): 74%
COc1ccnn2ncc(-c3ccnc(N(C)C)n3)c12  remaining binding (binding; 1 µM): 79%
O=C(Nc1c[nH]nc1C(=O)NC1CCNCC1)c1cc(F)cc(F)c1  remaining binding (binding; competition with immobilised ligand; 1 µM): 100%
CN(C(=O)c1ccccc1)c1cc(N(C)c2ccc3c(c2)CCc2ccc(C(=O)NCCN4CCOCC4)cc2C3=O)ccc1F  remaining binding (cell-free assay; competition with immobilised ligand; 1 µM): 79%
O=C(c1ccc(Nc2ncc(Cl)c(-c3cc4ccccc4s3)n2)cc1)N1CCC(N2CCCC2)CC1  remaining binding (binding; competition with immobilised ligand; 1 µM): 1.4%
Cc1cnn2ncc(-c3ccnc(N(C)C)n3)c2c1  remaining binding (binding; 1 µM): 80%
NS(=O)(=O)c1cc(NC(=O)Cc2ccccc2)ccc1Oc1cccc(Cl)c1  remaining binding (cell-free assay; competition with immobilised ligand; 1 µM): 73%
COc1cnc(Nc2cccc(S(N)(=O)=O)c2)nc1N1CCN(c2ccccc2)CC1  remaining binding (binding; competition with immobilised ligand; 1 µM): 58%
N#Cc1ccccc1CSc1nnc2c(n1)[nH]c1ccccc12  remaining binding (binding; competition with immobilised ligand; 10 µM): 98%
N[C@H]1CCN(c2nccc(-c3cnn4ncccc34)n2)C1  remaining binding (binding; 1 µM): 85%
Cn1cc(Cl)c2c(Oc3c(F)cc(Nc4cc(Cl)nc(N)n4)cc3F)ccnc21  remaining binding (cell-free assay; competition with immobilised ligand; 0.1 µM): 74%
O=C(NCCCN1CCOCC1)c1ccc(Nc2ncc(Cl)c(-c3ccc(Cl)s3)n2)cc1  remaining binding (binding; competition with immobilised ligand; 1 µM): 17%
